Laboratory results reported in ChEMBL document CHEMBL1140383, “Synthesis of 5-nitro-2-furancarbohydrazides and their cis-diamminedichloroplatinum complexes as bitopic and irreversible human thioredoxin reductase inhibitors” (J Med Chem, 2005).
pIC50, pKi: −log10 of the molar value. Values belong to the compound of their own block, whether it stands above or below them.

Legend:
[1] = test system: Calu-6; assay: Inhibitory concentration against Calu-6 cell line; type: functional, cell-based, Homo sapiens
Outline: (§1)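 Human tumour lines grown in DMEM at 37 °C under 5% CO2, seeded in 96-well plates. Dosed next day in quadruplicate with 1:2 serial dilutions, 50 to 0.8 μg/mL; platinum complexes from DMF stock, cisplatin in water. After 96 h cells fixed in 3% formaldehyde and stained with 1% crystal violet, absorbance at 595 nm. For MCF-7 the dye was eluted with ethanol/1% acetic acid before reading. IC50 from fitted dose–response curves.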

[2] = target: T1, Thioredoxin reductase (Homo sapiens, UniProt Q16881+Q9NNW7+Q86VQ6); assay: Inhibitory concentration against wild type mutant human thioredoxin reductase (Sec498Cys) (1.3 uM) pre-incubated for 10 min at 25 degree C in buffer in the presence of 100 uM NADPH; type: protein assay
Outline: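 Recombinant hTrxR Sec498Cys (1.3 μM) preincubated 10 min at 25 °C with 100 μM NADPH and inhibitor in potassium phosphate/EDTA buffer, pH 7.4. Reaction started with 20 μM hTrxC72S; NADPH oxidation read at 340 nm. DMF controls. IC50 from dose–response curves, at least three determinations.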

[3] = target: T1, Thioredoxin reductase; assay: Inhibitory concentration against wild type human thioredoxin reductase; type: protein assay
Outline: (§2)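 Placental wt-hTrxR (5 nM) preincubated 10 min at 25 °C with 200 μM NADPH and inhibitor (from 10 mM DMF stock) in 100 mM potassium phosphate, 2 mM EDTA, pH 7.4. Started with 3 mM DTNB; TNB formation read at 412 nm. DMF controls. IC50 from dose–response curves, mean of at least three determinations.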

[4] = target: T1, Thioredoxin reductase; assay: Inhibitory concentration against wild type human thioredoxin reductase (5 nM) pre-incubated for 10 min at 25 degree C in buffer in the presence of 200 uM NADPH; type: protein assay; outline: as §2
[5] = target: T1, Thioredoxin reductase; assay: Inhibitory concentration against wild type mutant human thioredoxin reductase (hTrxRdelta-16) pre-incubated for 10 min at 25 degree C in buffer in the presence of 200 uM NADPH; type: protein assay
Outline: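 Truncated recombinant hTrxRΔ-16 preincubated 10 min at 25 °C with 200 μM NADPH and inhibitor in potassium phosphate/EDTA buffer, pH 7.4. Reaction started with 3 mM DTNB; TNB formation read at 412 nm. DMF controls. IC50 from dose–response curves.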

[6] = test system: MCF7; assay: Inhibitory concentration against MCF-7 cell line; type: functional, cell-based, Homo sapiens; outline: as §1
[7] = target: T1, Thioredoxin reductase; assay: Inhibitory concentration against wild type mutant human thioredoxin reductase (Sec498Cys) (100 nM) pre-incubated for 10 min at 25 degree C in buffer in the presence of 200 uM NADPH; type: protein assay
Outline: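 Recombinant hTrxR Sec498Cys (100 nM) preincubated 10 min at 25 °C with 200 μM NADPH and inhibitor in potassium phosphate/EDTA buffer, pH 7.4. Started with 3 mM DTNB; absorbance read at 412 nm. DMF controls. IC50 from dose–response curves, mean of at least three determinations.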

[8] = test system: SK-MEL-25; assay: Inhibitory concentration against SK-MEL-25 cell line; type: functional, cell-based, Homo sapiens; outline: as §1
[9] = target: T1, Thioredoxin reductase; assay: Inhibitory concentration against wild type human thioredoxin reductase (30 nM) pre-incubated for 10 min at 25 degree C in phosphate buffer in the presence of 100 uM NADPH; type: protein assay
Outline: as §2, with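 “(30” for “(5”, “100” for “200”, “20 μM hTrxC72S; NADPH oxidation” for “3 mM DTNB; TNB formation”, “340” for “412”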

[10] = target: T1, Thioredoxin reductase; assay: Inhibitory concentration against human thioredoxin reductase; type: protein assay
Outline: (§3)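 Human TrxR purified from placenta, 5 nM in the DTNB assay or 30 nM in the Trx assay. Enzyme was preincubated 10 min at 25 °C in 100 mM potassium phosphate, 2 mM EDTA, pH 7.4, with NADPH and inhibitor (DMF stock; DMF controls). DTNB assay: 200 μM NADPH, started with 3 mM DTNB, A412. Trx assay: 100 μM NADPH, started with 20 μM hTrxC72S, A340. IC50 from dose–response curves, ≥3 determinations.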

[11] = target: T2, Glutathione reductase, mitochondrial (Homo sapiens, UniProt P00390); assay: Inhibitory concentration against human glutathione reductase
T2 sequence (P00390 whole entry): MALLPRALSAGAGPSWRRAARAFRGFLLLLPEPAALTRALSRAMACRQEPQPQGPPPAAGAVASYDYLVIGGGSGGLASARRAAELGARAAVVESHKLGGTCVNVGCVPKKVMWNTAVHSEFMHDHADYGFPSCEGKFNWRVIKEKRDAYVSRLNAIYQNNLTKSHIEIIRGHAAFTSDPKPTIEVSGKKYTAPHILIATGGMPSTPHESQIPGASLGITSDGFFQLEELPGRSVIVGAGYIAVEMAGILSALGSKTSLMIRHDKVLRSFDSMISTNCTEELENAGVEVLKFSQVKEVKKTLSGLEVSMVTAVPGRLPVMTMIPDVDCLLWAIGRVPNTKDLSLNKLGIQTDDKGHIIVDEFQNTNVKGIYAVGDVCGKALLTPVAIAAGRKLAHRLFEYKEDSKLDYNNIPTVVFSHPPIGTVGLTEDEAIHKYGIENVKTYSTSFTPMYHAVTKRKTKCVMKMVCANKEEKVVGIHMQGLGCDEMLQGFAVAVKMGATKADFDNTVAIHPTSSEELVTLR

[12] = target: T1, Thioredoxin reductase; assay: Inhibitory concentration (25 uM) against human thioredoxin reductase; type: protein assay
Outline: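 Placental hTrxR screen in 100 mM sodium phosphate, 2 mM EDTA, pH 7.0. Mix held 500 μM NADPH, 200 μM DTNBA and 25 μM inhibitor. Reaction started with native enzyme. Thionitrobenzamide formation read at 416 nm over time, with and without inhibitor.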

[13] = test system: MCF7; assay: Ratio of inhibition by compound against MCF-7 cell line to inhibition by cisPt against MCF-7 cell line; type: functional, cell-based; conditions: Homo sapiens
Outline: (§4)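 Cytotoxicity in DMEM at 37 °C, 5% CO2, quadruplicate 1:2 dilutions (50 to 0.8 μg/mL), 96 h, crystal violet read at 595 nm. Value is the ratio of the complex IC50 to the cisplatin IC50 measured on the same line.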

[14] = test system: SK-MEL-25; assay: Ratio of inhibition by compound against SK-MEL-25 cell line to inhibition by cisPt against SK-MEL-25 cell line; type: functional, cell-based; conditions: Homo sapiens; outline: as §4
[15] = test system: Calu-6; assay: Ratio of inhibition by compound against Calu-6 cell line to inhibition by cisPt against Calu-6 cell line; type: functional, cell-based; conditions: Homo sapiens; outline: as §4
[16] = target: T1, Thioredoxin reductase; assay: Inhibitory concentration agains human thioredoxin reductase; type: protein assay; outline: as §3

pIC50 [1]: 4.56
pIC50 [2]: 4.42
pKi [3]: 6.56
pIC50 [4]: 6.96
pIC50 [5]: 3.84
pIC50 [6]: 4.27
pIC50 [7]: 3.89
pIC50 [8]: 4.82
pIC50 [9]: 6.92
Compound: 2-(2-Amino-ethylamino)-N-(7-{2-[N'-(5-nitro-furan-2-carbonyl)-hydrazino]-2-oxo-ethyl}-naphthalen-2-yl)-acetamide; compound with GENERIC INORGANIC NEUTRAL COMPONENT [listing 1 of 2 here]

Compound: O=C1C=CC(=Nc2cc(Cl)c(O)c(Cl)c2)C=C1 [DICHLOROPHENOL INDOPHENOL]
IC50 [10]: 25 µM

pIC50 [11]: 5.39
IC50 [12]: 16 µM
pIC50 [4]: 4.74
pIC50 [5]: 3.67
Compound: O=C(Cc1ccc2ccccc2c1)NNC(=O)c1ccc([N+](=O)[O-])o1

Compound: 2-(2-Amino-ethylamino)-N-(7-{2-[N'-(5-nitro-furan-2-carbonyl)-hydrazino]-2-oxo-ethyl}-naphthalen-2-yl)-acetamide; compound with GENERIC INORGANIC NEUTRAL COMPONENT [listing 2 of 2 here]
Ratio [13]: 0.8
Ratio [14]: 3
Ratio [15]: 15.3

Compound: O=C1C=CC(=O)c2c(O)ccc(O)c21 [NAPHTHAZALIN]
IC50 [16]: 20 µM
